Shown are actives, neighbours in structure and some others; about 4.9% of the full set was active somewhere.
STAT3 blocker = STAT3 signaling inhibition; U3A cells, IL-6 STAT3-luciferase reporter, luminescence; host cell line lacks STAT1; inhibition, % at 5.5 µM; 0.89% of 190,000 active; AID 862;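 active = inhibition above the mean inhibition across all screened compounds plus 3 SD, cut at about 44% in these data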;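 note: 0% = DMSO only wells and 100% = 100 µM nifuroxazide control wells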
STAT1 act-1 = STAT1 signaling activation; 2.6% of 200,000 active; NIH 3T3 STAT1-luciferase reporter, IFN-gamma, luminescence; 100% = IFN-gamma alone, no compound; AID 932; activation (% of control), % at 5.5 µM;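 active = activation above the screen-wide mean activation plus 3 SD, cut at about 130% in these data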;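 note: raw ratio to IFN-gamma control signal so 100% means no change and 0% no light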
STAT3 act-1 = increases IL-6 driven STAT3 reporter signal | U3A cells, IL-6 STAT3-luciferase reporter, luminescence; 100% = signal with IL-6 EC80 alone | activation (% of control), % at 5.6 µM | 0.91% of 190,000 active | AID 871;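 active = activation above the screen-wide mean of compound activation plus 3 SD, cut at about 130% in these data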;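 note: 0% = background luminescence of wells with medium and substrate only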
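Test system: Human STAT1-deficient U3A cells with stable STAT3-luciferase reporter | Also added: Interleukin-6, 33 ng/mL | Timing: Compound pre-incubation 1 h before IL-6, then 6 h stimulation at 37 °C | Technique: Luciferase reporter luminescence | Read-out: Percent of IL-6-only median luminescence | Benchmarks: IL-6-only wells as 100% reference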
APP 5'UTR act = activates APP 5'UTR luciferase reporter; SH-SY5Y APP 5'UTR luciferase reporter, luminescence; zero percent = DMSO vehicle wells; activation, % at 2 µM; 1% of 190,000 active; AID 1276;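 active = activation above a set limit, based on mean plus 3 SD of controls, cut at about 140% in these data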
NF-kB neuron act = compounds increasing NF-kB expression in human neuronal cells | NF-kB reporter expression; stronger effect = higher value | fold change at 12.5 µM | 1.6% of 190,000 active | AID 1239; in the data active = fold change above about 3.3
STAT1 inh-1 = inhibitors of IFN-gamma induced STAT1 signaling; NIH 3T3 STAT1-luciferase reporter, luminescence; inhibition, % at 5.5 µM; 0.35% of 200,000 active;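 active = inhibition above a set limit, the mean inhibition across all tested compounds plus 3 SD, cut at about 34% in these data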;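 note: 0% = IFN-gamma with DMSO and 100% = IFN-gamma with 300 µM nifuroxazide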
STAT3 act-2 = confirmation of STAT3 signaling activators | 64% of 1,200 active | U3A STAT3-luciferase reporter, IL-6 potentiation, luminescence; U3A cells lack STAT1; 100 means same as IL-6 alone | shares compounds with STAT3 act-1 | potentiation (% of control), % at 5.7 µM;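 active = percent activation of the STAT3 luciferase reporter above a set limit taken from the earlier primary screen, cut at about 130% in these data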;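 note: 0% = background signal of medium plus substrate and 100% = median of IL-6 with DMSO wells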
NFkB act 2 = activates NF-kappaB, counter-screen to STAT3 activators. shares compounds with STAT3 act-1. human cells, NF-kappaB reporter activation. activation (% of control), % at 5.7 µM. 11% of 1,200 active. AID 1309; in the data active = activation above about 120%;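 note: reporter induced by TNF-alpha stimulation; 100% = median of stimulated DMSO wells and 0% = no signal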
STAT1 act-2 = activates STAT1, counter-screen to STAT3 activators. 13% of 1,200 active. shares compounds with STAT3 act-1. AID 1318. activation (% of control), % at 5.7 µM. NIH 3T3 STAT1-luciferase reporter, IFN-gamma, luminescence;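 active = activation above the solvent-only control well mean plus 3 SD, set per screening run, cut at about 120% in these data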;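 note: 100% = IFN-gamma with DMSO median signal so 100% means no change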
STAT1 inh-2 = STAT1 inhibition, confirmation assay; shares compounds with STAT1 inh-1; NIH 3T3 STAT1-luciferase reporter, IFN-gamma, luminescence; inhibition, % at 5.5 µM; 55% of 200 active; AID 1263;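 active = triplicate mean inhibition exceeding the hit cutoff computed for the primary STAT1 screen, cut at about 35% in these data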;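 note: 0% = DMSO with IFN-gamma and 100% = 300 µM nifuroxazide with IFN-gamma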
NFkB inh STAT1ct = counter-screen for STAT1 inhibitors: NF-kappaB inhibition; shares compounds with STAT1 inh-1; HEK293T NF-kB luciferase reporter, TNF-alpha induced, luminescence; inhibition, % at 5.7 µM; 30% of 200 active;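 active = inhibition above the mean of solvent-only control wells plus 3 SD of those wells, cut at about 15% in these data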;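 note: 0% = DMSO with TNF-alpha and 100% = MG-132 control with TNF-alpha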
STAT3 inh STAT1c = STAT3 inhibition in STAT1 inhibitor counter-screen; inhibition, % at 5.7 µM; U3A cells, IL-6 STAT3 luciferase reporter, luminescence; cells lacking STAT1; 20% of 200 active; shares compounds with STAT1 inh-1;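 active = inhibition above the mean of solvent-only control wells plus 3 SD, set per campaign, cut at about 25% in these data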;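 note: 0% = IL-6 plus DMSO and 100% = IL-6 plus nifuroxazide control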
* marks the source's active call; other numbers are inactive results; . = no result given.

SMILES	STAT3 blocker	STAT1 act-1	STAT3 act-1	APP 5'UTR act	NF-kB neuron act	STAT1 inh-1	STAT3 act-2	NFkB act 2	STAT1 act-2	others
COc1ccccc1-c1cc(C(F)(F)F)nc(S(=O)(=O)CCCC(=O)N2CCOCC2)n1	6	61	98	4	1.4	43*	.	.	.	STAT1 inh-2=44*;NFkB inh STAT1ct=1;STAT3 inh STAT1c=7
O=C(/C=C/c1ccccc1[N+](=O)[O-])N1CCN(C(=O)c2ccco2)CC1	-4	103	109	-1	1.1	-4	.	.	.
Cc1cc(Br)ccc1-n1[nH]c(C)c(C=Nc2cccc3nsnc23)c1=O	-45	108	138*	4	0.83	-10	133*	101	99
Cc1cc(N2CCC(C)CC2)n2nc(C)c(-c3ccccc3)c2n1	-6	98	107	-4	1.1	2	.	.	.
Cc1nc2ccccc2c(=O)n1NC(=O)Cc1ccc([N+](=O)[O-])cc1	4	101	102	29	1	-3	.	.	.
COCc1c(C(=O)OC)nnn1-c1ccc(C(F)(F)F)cc1[N+](=O)[O-]	10	98	95	4	1.3	0	.	.	.
N#CCCn1cc(C(=O)N2CCCCC2)c(-c2ccc([N+](=O)[O-])cc2)n1	7	106	98	4	1	-10	.	.	.
CCc1ccccc1Nc1nc(N)nc(COC(=O)c2cccn2C)n1	-44	108	147*	12	1.6	-9	150*	110	125*
c1c2c(cc3sc(N4CCOCC4)nc13)OCO2	22	118	86	92	3.2	-20	.	.	.
CCOC(=O)c1[nH]ncc1CN1CCCC(C(=O)c2ccc(C(C)(C)C)cc2)C1 (stereo not drawn)	-6	91	108	-2	1.1	9	.	.	.
CC(C)c1ccc(NCCC(=O)c2cccs2)cc1	6	123	97	43	1	-26	.	.	.
O=C1CC(Nc2ccc3ccccc3c2)C(=O)N1Cc1ccccc1 (stereo not drawn)	-36	104	138*	-8	0.91	-5	135*	104	103
Cc1ccc(O)c(NC(=O)c2cc([N+](=O)[O-])ccc2Cl)c1	-22	101	126	14	1.1	-3	.	.	.
O=C(Nc1cccc([N+](=O)[O-])c1)c1ccc(-c2ccccc2)cc1	13	101	89	29	1	-1	.	.	.
Cc1ccc(C)c(/C=N/Nc2ccccn2)c1	-49	125	140*	22	1.6	-27	127	106	128*
COc1cccc(C(=O)NC(=S)Nc2ccccc2N2CCCC2)c1	-47	100	147*	-17	1	-1	141*	106	93
COC(=O)c1ccc(NC(=O)C(OC)c2ccccc2)cc1 (stereo not drawn)	2	109	100	16	1.5	-10	.	.	.
O=c1oc2ccc3ccccc3c2cc1-c1nc2ccccc2o1	-71	102	163*	-1	.	-2	133*	99	95
Cc1cc(S(=O)(=O)N2CCN=C2c2ccccc2)c(Cl)cc1Cl	1	96	101	-14	1.1	3	.	.	.
Cc1ccc(-n2c(C)nc3oc4ccccc4c(=O)c3c2=O)cc1	-55	117	149*	89	3	-19	159*	122*	135*
N#Cc1c(-c2ccccc2)ccn(Cc2ccc(Cl)cc2)c1=O	-1	105	105	25	1	-6	.	.	.
O=C(NNC1=C(C(=O)C(F)(F)F)CCC1)c1ccccc1O	-80	97	177*	-17	1.5	4	148*	101	102
CCOC(=O)c1cnc(-c2ccccc2)nc1N(C)C	-87	116	173*	92	1.9	-18	155*	116	136*
COC(=O)c1[nH]c(=O)c2ccccc2c1O	4	103	98	4	1.1	-2	.	.	.
COc1ccc2c(=O)c(N3C(=O)c4ccccc4C3=O)coc2c1	1	97	101	-18	0.97	4	.	.	.
SMILES	STAT3 blocker	STAT1 act-1	STAT3 act-1	APP 5'UTR act	NF-kB neuron act	STAT1 inh-1	STAT3 act-2	NFkB act 2	STAT1 act-2	others
CN(C)C(=O)COC(=O)/C=C/c1ccccc1[N+](=O)[O-]	-73	77	162*	8	0.74	25	143*	104	73
Cc1cccc(NC(=S)NNC(=O)CC(C)O)c1C (stereo not drawn)	0	102	100	11	1.1	-3	.	.	.
O=C(NC(=S)Nc1nc2c(ccc3ccccc32)s1)c1cccs1	-47	100	140*	7	0.75	0	142*	100	80
O=C(CSc1nc2c([nH]c3ccccc32)c(=O)n1-c1ccc(F)cc1)NCc1ccco1	-40	87	142*	-4	1.6	14	119	94	87
COC(=O)CNc1cccc(C(F)(F)F)c1	4	98	100	-6	0.99	1	.	.	.
N/C(=N\OC(=O)c1cccc2ccccc12)c1ccc(Br)cc1	-46	97	139*	16	1.4	3	135*	107	106
COC(=O)c1cc2ccsc2n1CC(=O)Nc1cc(Cl)ccc1OC	-51	94	152*	-11	0.97	7	147*	93	95
CN1CCN(C(=O)CNc2ccc(C(F)(F)F)cc2[N+](=O)[O-])CC1	-74	98	162*	4	0.93	0	157*	103	101
COc1ccccc1C(=O)NNC(=O)c1ccc(NC(=O)C(C)C)cc1	-52	105	148*	4	1.1	-9	153*	103	102
O=C(O)c1ccc(N/N=C/c2cc3c(cc2[N+](=O)[O-])OCO3)cc1	36	65	73	24	0.9	36*	.	.	.	STAT1 inh-2=65*;NFkB inh STAT1ct=45*;STAT3 inh STAT1c=15
Cc1ccc(-c2nc(NCCN3CCOCC3)c3ccccc3n2)cc1	-81	98	181*	19	0.75	2	169*	105	98
CS(=O)(=O)c1nc(-c2ccccc2)cc(C(F)(F)F)n1	6	67	101	-62	0.94	36*	.	.	.	STAT1 inh-2=47*;NFkB inh STAT1ct=-3;STAT3 inh STAT1c=2
CC(C)Sc1nc2c([nH]c3ccccc32)c(=O)n1C	-61	91	158*	0	1.2	10	159*	92	87
